Screening data: PubChem, The Scripps Research Institute Molecular Screening Center
In the library only some 2% were active in any assay of this set; here they are far more common.
TDP2 absorb: TDP2 (human) inhibition, absorbance primary screen; O95551; recombinant TDP2, T5PNP hydrolysis, p-nitrophenol absorbance 415 nm; inhibition, % at 12.8 µM; actives 0.34% (n = 370,000); AID 720702;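 active = inhibition above the mean of all tested compounds plus 3 SD, set per campaign, cut at about 25% in these data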
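Assay system: recombinant human TDP2 / Reagent: T5PNP substrate at 5 mM, a TopII-DNA adduct mimic / Measured by: epi absorbance from released p-nitrophenol / Evaluation: % inhibition relative to enzyme-containing and enzyme-free wells / Control set: enzyme-free and DMSO wells / Replicates: each compound tested once, singlicate / Schedule: enzyme reaction with compound for 2 h at 37 °C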
LEDGF integ inh: blocks HIV-1 LEDGF/p75-dependent DNA integration; TR-FRET IN-LEDGF/p75 DNA integration, Eu/Cy5; inhibition, % at 3.7 µM; actives 0.64% (n = 370,000);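 active = inhibition above the screen-wide mean plus 3 SD, cut at about 13% in these data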;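 also: signal is the Cy5 over europium emission ratio at 671 and 618 nm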
UHRF1 MBD2 ctr: UHRF1 methyl-DNA binding inhibition; Q96T88; UHRF1 binding to methylated oligo, TR-FRET; inhibition, % at 4.4 µM; actives 0.75% (n = 370,000); AID 687016; in the data active = inhibition above about 21%;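 also: UHRF1 SRA domain binding a hemimethylated CpG hairpin DNA probe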
Target sequence (Q96T88 whole entry, looked up, the tested form may be a part): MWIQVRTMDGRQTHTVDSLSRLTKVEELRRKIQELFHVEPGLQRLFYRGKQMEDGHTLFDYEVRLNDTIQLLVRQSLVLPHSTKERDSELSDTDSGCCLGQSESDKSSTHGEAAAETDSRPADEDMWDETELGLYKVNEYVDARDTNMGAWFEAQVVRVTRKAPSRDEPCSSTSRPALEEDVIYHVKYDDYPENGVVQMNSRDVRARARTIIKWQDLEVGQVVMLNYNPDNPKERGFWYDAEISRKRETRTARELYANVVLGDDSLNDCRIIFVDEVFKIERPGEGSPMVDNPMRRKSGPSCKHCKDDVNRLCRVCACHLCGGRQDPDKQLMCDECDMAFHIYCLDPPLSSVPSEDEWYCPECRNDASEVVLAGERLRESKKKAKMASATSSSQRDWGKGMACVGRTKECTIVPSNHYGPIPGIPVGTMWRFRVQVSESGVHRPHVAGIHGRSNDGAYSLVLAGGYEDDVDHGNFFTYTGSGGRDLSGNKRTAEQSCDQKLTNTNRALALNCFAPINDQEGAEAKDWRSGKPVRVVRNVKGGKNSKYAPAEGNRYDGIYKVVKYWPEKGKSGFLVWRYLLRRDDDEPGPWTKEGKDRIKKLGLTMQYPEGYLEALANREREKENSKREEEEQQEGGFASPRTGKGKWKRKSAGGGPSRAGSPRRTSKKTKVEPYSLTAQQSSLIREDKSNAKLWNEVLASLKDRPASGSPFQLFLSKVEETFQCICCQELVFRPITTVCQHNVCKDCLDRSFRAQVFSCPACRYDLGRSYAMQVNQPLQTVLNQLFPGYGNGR
MBD2 DNA inh: blocks human MBD2 binding to methylated DNA | TR-FRET, MBD2 binding to methylated oligonucleotide | Q9UBB5 | AID 686964 | actives 0.31% (n = 370,000) | inhibition, % at 4.4 µM; in the data active = inhibition above about 13%
ARFGAP1 inhibitor: rat ARFGAP1 inhibition; Arfgap1-stimulated ARF1 GTP hydrolysis, GDP FP detection; inhibition, % at 16.5 µM; actives 0.26% (n = 360,000); AID 651572;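 active = inhibition above a per-plate limit, mean inhibition of low control wells plus 3 SD, cut at about 25% in these data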
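Material: rat Arfgap1 catalytic domain, aa 1-136; also added: human ARF1(Δ1-17)-GTP substrate; compound dosing: one concentration, 16.5 µM, DMSO 1.26%; incubation: GTP hydrolysis reaction 2 h at 25 °C; measured by: Tracer-displacement fluorescence polarization with EDTA stop, 620/688 nm; evaluation: % inhibition from polarization; repeats: one replicate per compound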
ASAP1 GAP inh: ASAP1 ArfGAP inhibition; ASAP1-stimulated ARF1 GTP hydrolysis, GDP FP detection; inhibition, % at 16.5 µM; actives 0.19% (n = 360,000); Q9ULH1; in the data active = inhibition above about 25%
Of the large screens only hits and unclear results are named; the others gave an inactive call.

COc1cc(C(=O)OCC(=O)c2cc(C)n(CC3CCCO3)c2C)cc(OC)c1C (centres undefined)	UHRF1 MBD2 ctr 21
CCCCN(CC)c1nc(N)c2c(N)nc(OCC)cc2c1C#N	UHRF1 MBD2 ctr 38.5
CCOC(=O)[C@]12CCCCC/C=C\1N(CCc1ccc(Cl)cc1)C(=O)[C@H]2CC(=O)N1CCN(C(=O)C2CC2)CC1	none (no result: ARFGAP1 inhibitor, ASAP1 GAP inh)
Cn1c(CNc2ccccc2F)nc2ccccc21	none (no result: ARFGAP1 inhibitor, ASAP1 GAP inh)
O=C(Nc1ccccc1)Nc1c(-c2ccccc2)nc2ncccn12	none (no result: ARFGAP1 inhibitor, ASAP1 GAP inh)
CC(C)C(=O)NC(=S)Nc1sc2c(c1C(N)=O)CCCC2	UHRF1 MBD2 ctr 50.5
CCNc1nc(NCC)nc(N/N=C/c2ccc(OC)cc2)n1	UHRF1 MBD2 ctr 53
Cc1ccc(C)c(S(=O)(=O)NCc2ccc(C(=O)N3CCN(C)CC3)cc2)c1	none
COC(=O)[C@H](C)[C@@H]1C[C@@]1(C)[C@@H](NC(=O)OCc1ccccc1)c1ccccc1	none
CC1=NN(c2ccccc2)C(=O)/C1=C\c1sccc1C	none
COc1ccc(CNC(=O)C(C)OC(=O)CO/N=C(\C)c2ccc3c(c2)OCO3)cc1 (centres undefined)	none
Cc1ccccc1-n1c(O)cc(=O)[nH]c1=S	UHRF1 MBD2 ctr 21.2
COc1ccc(/C=C2\SC(=S)N(CCC(=O)NCCCn3ccnc3)C2=O)cc1	none
CSc1nsc(SCC(=O)Nc2ccc(C(C)=O)cc2)n1	none
CC(=O)Nc1cccc(Nc2nc(-c3ccccc3)nc3ccccc23)c1	none
Cc1cc(Cl)cc(Cl)c1OCCCCN(C)C	UHRF1 MBD2 ctr 22
Cc1cccc(Nc2ccc([N+](=O)[O-])cc2C(=O)O)c1	UHRF1 MBD2 ctr 23
Cc1cc(NS(=O)(=O)c2ccc(NC(=O)CSc3nnc(-c4ccccn4)n3Cc3ccco3)cc2)nc(C)n1	none (no result: ARFGAP1 inhibitor, ASAP1 GAP inh)
CCCCOc1ccc(/C=C/C(=O)Nc2ccc(C(N)=O)cc2)cc1	none
N=C1C(=O)OCC1c1ccccc1NC(=O)c1ccc(F)cc1 (centres undefined)	UHRF1 MBD2 ctr 51
Cc1cccc(Cn2cc(COC(=O)NCCc3c[nH]c4ccccc34)nn2)c1	none (no result: ARFGAP1 inhibitor, ASAP1 GAP inh)
O=C(CCc1nnc2ccc(N3CCCCC3)nn12)NCc1ccco1	UHRF1 MBD2 ctr 25
OC(C#CCN1CCCC1)(c1ccccc1)c1cccnc1 (centres undefined)	UHRF1 MBD2 ctr 21.5
Cc1cccc(N2CCN(C(=O)C3CCN(S(=O)(=O)N4CCOCC4)CC3)CC2C)c1 (centres undefined)	UHRF1 MBD2 ctr 74
CC(=O)N1CC=C2C(C#N)=C(N)C(C#N)(C#N)[C@H](c3ccoc3)[C@H]2C1	none
CN1CCN(C(=S)C(=O)Nc2ccccc2)CC1	UHRF1 MBD2 ctr 22
O=C(CSc1nnc(COc2ccccc2)n1-c1ccccc1)Nc1ccc2c(c1)OCO2	none (no result: ARFGAP1 inhibitor, ASAP1 GAP inh)
COc1cc(NC(=O)CCc2nnc3ccc(N4CCCC4)nn23)cc(OC)c1OC	UHRF1 MBD2 ctr 23
CCCCNC(=O)NCCN1CCOCC1	UHRF1 MBD2 ctr 35
COC(=O)c1cn(C(=O)c2ccccc2Cl)c2ccccc12	UHRF1 MBD2 ctr 25.0
CCOC(=O)C1C(c2cccc(F)c2)NC(=S)NC1(O)C(F)(F)F (centres undefined)	UHRF1 MBD2 ctr 28.9
COc1cc(O)c(C(CCN2CCN(c3ccccc3)CC2)c2ccc(N(C)C)cc2)c(OC)c1 (centres undefined)	UHRF1 MBD2 ctr 22.1
COc1ccccc1C(=O)N1CCN(C(=O)[C@H]2O[C@@H](n3cnc4c(N)ncnc43)[C@H](O)[C@@H]2O)CC1	UHRF1 MBD2 ctr 24
O=C(CSc1nnnn1C1CCCCC1)Nc1ccc2c(c1)OCO2	UHRF1 MBD2 ctr 21
CCOC(=O)N1CCC(N2C(=O)c3ccccc3C2Nc2ccc3c(C)cc(=O)oc3c2)CC1 (centres undefined)	UHRF1 MBD2 ctr 33.3
COc1ccc2c(CC(=O)N3CCN(S(=O)(=O)c4cccs4)CC3)coc2c1	none
N#Cc1c(SCC(=O)Nc2ccccc2C(F)(F)F)sc2c(O)cc(=O)[nH]c12	UHRF1 MBD2 ctr 31
COC(=O)c1sccc1NC(=O)Nc1ccccc1F	UHRF1 MBD2 ctr 23
CN(CCO)c1ccc2c(c1)Oc1ccccc1CN(Cc1cn(Cc3ccccc3C(F)(F)F)nn1)S2(=O)=O	none (no result: ARFGAP1 inhibitor, ASAP1 GAP inh)
COc1ccc(C(=O)Nc2ccccc2-c2nnn(CC(N)=O)n2)cc1	none
CS(=O)(=O)c1ccc2nc(NC(=O)c3ccccc3)sc2c1	none
CCOC(=O)C1CCN(S(=O)(=O)c2ccc3c(c2)CC(=O)N3C)CC1	TDP2 absorb 25
N#Cc1ccc(NC(=O)OC2CC3CC2[C@H]2CCCCN2[C@H]3Cc2ccccc2)cc1 (some centres undefined)	none (no result: ARFGAP1 inhibitor, ASAP1 GAP inh)
CSCc1c(C(=O)OCC(=O)c2ccc[nH]2)oc2ccccc12	LEDGF integ inh 19.4
Cc1ccc(S(=O)(=O)N(C)CCCC(=O)Nc2ccc(F)cc2)cc1	none
Nn1c(SCC(=O)Nc2ccccc2-c2ccccc2)nnc1-c1cc(-c2ccccc2)n[nH]1	none (no result: ARFGAP1 inhibitor, ASAP1 GAP inh)
Cc1c(Cl)c(C(F)(F)F)nn1CC(=O)NCc1ccco1	none
O=C(CSc1nnnn1C1CCCC1)N1CCCc2ccccc21	UHRF1 MBD2 ctr 29
COc1cc(C2=NOC(C(=O)Nc3c(C)n(C)n(-c4ccccc4)c3=O)C2)cc(OC)c1OC (centres undefined)	UHRF1 MBD2 ctr 24
C[C@H](CO)N1C[C@H](C)[C@@H](CN(C)S(=O)(=O)c2cccs2)Oc2ccc(NC(=O)NC3CCCCC3)cc2C1=O	none
COC(=O)[C@]12C[C@H](CC(=O)NCc3ccccc3)C(=O)N(Cc3ccco3)C1=C[C@H](C(C)(C)C)O[C@@H]2C	none (no result: ARFGAP1 inhibitor, ASAP1 GAP inh)
CCOC(=O)C1CCCN(C(=O)Nc2c(-c3ccccc3)noc2C)C1 (centres undefined)	UHRF1 MBD2 ctr 32
C[C@@H]1CCN(C2CC2)S(=O)(=O)c2c(cccc2N2CCC[C@H]2C)O1	none (no result: ARFGAP1 inhibitor, ASAP1 GAP inh)
